The source of these data is ChEMBL document CHEMBL1268807, “Discovery of small molecule inhibitors of the PH domain leucine-rich repeat protein phosphatase (PHLPP) by chemical and virtual screening” (J Med Chem, 2010).

Calls of active or inactive are those of the source. The rule behind the calls is not given here.

Assay [1] deals with COS-7. Nature of the assay: Induction of apoptosis assessed as basal level of apoptotic cells in african green monkey COS7 cells at 50 uM after 24 hrs by trypan blue exclusion assay.
The nature of assay [2]: Inhibition of PHLPP in human […] cells assessed as increase of phosphorylation of FoxO1/3alpha on Thr 24/32 at 100 to 250 uM after 24 hrs by immunoblotting. Format: cell-based. In a few lines: (§1)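 HT29 colon cells kept in DMEM with 5% FBS were given compounds (100 or 250 μM, DMSO vehicle) for 24 h, then lysed on ice. […] Densitometry normalized to actin and expressed relative to control lanes; three experiments, mean ± SEM.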

Assay [3] can be described thus: Inhibition of PHLPP expressed in 24 hrs serum starved Cos7 cells assessed as increase of Akt phosphorylation after 30 mins by immunoblotting. The following applies: COS-7.
For assay [4], the target named is Serine/threonine protein phosphatase PP2B-alpha catalytic subunit (Homo sapiens) (UniProt P16298). The assay is described as follows: Inhibition of protein phosphatase 2B at 10 uM. In a few lines:
(§2)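 PP1, PP2B or PP2Cα phosphatase domain with 8 mM pNPP in each enzyme's optimal buffer. Compound added; activity taken from A405 and expressed relative to DMSO control. At least three experiments, mean ± SEM.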

Assay [5] addresses T1, PH domain leucine-rich repeat-containing protein phosphatase 2 (Homo sapiens) (UniProt Q6ZVD8).
T1 sequence (whole entry): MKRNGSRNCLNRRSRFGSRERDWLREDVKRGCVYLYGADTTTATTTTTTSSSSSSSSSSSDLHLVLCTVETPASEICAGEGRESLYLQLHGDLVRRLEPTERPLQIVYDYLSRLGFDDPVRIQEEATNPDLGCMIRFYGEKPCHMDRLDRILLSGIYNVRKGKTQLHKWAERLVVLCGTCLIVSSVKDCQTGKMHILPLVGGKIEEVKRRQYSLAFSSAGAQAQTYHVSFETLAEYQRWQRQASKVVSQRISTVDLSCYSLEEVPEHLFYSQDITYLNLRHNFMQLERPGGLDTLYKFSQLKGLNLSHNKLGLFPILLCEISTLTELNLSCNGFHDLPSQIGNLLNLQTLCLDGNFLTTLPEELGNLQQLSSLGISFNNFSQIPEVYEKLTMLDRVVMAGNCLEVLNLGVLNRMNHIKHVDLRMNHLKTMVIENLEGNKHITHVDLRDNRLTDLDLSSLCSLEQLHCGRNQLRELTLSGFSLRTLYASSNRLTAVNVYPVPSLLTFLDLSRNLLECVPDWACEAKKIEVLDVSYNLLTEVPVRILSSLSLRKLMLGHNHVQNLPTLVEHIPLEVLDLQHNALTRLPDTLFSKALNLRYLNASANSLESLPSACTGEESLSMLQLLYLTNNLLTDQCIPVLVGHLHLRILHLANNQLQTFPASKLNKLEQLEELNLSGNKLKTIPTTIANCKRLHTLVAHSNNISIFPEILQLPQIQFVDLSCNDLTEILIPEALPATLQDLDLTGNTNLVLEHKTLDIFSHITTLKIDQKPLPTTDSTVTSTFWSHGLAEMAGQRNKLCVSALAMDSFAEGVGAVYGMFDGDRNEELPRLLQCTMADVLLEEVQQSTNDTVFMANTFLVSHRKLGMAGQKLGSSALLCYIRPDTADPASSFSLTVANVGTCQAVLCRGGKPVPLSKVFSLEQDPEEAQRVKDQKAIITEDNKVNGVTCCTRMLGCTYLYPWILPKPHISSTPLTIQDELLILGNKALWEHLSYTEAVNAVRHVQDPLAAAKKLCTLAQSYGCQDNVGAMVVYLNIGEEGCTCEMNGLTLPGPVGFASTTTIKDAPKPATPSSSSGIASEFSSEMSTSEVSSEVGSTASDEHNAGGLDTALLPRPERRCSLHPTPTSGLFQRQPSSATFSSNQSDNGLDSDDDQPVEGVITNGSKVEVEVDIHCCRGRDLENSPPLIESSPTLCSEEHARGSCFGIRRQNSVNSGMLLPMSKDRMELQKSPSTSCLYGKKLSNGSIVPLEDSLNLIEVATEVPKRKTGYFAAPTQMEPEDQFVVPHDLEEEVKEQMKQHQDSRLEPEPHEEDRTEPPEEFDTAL
The following applies: 10 uM.

Assay [6] addresses T2, Protein phosphatase 1A (Homo sapiens) (UniProt P35813).
T2 sequence (whole entry): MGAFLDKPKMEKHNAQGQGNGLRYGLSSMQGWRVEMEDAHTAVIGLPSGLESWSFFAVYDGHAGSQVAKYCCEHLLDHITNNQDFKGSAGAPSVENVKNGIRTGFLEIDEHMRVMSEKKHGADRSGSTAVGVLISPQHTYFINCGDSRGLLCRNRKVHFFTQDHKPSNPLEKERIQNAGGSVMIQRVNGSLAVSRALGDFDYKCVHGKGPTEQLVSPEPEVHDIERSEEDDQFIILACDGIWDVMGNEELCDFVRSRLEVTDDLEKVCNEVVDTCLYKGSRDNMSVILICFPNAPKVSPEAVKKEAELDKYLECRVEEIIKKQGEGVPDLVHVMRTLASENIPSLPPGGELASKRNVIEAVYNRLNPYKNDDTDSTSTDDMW
Nature of the assay: Inhibition of PP2Calpha at 100 uM. In a few lines:
as §2

A short description of assay [7]: Inhibition of protein phosphatase 1 at 10 uM. In a few lines: as §2
Assay [8] has as its target T2, Protein phosphatase 1A (Homo sapiens). Nature of the assay: Inhibition of PP2Calpha at 10 uM. The gist of the method: as §2
In assay [9] the test system is COS-7. The assay is described as follows: Inhibition of PHLPP expressed in 24 hrs serum starved Cos7 cells assessed as half maximal increase of phosphorylation of Akt substrate after 30 mins by immunoblotting. Format: cell-based. The following applies: in the assay text read “after 35 mins” for “after 30 mins”. In a few lines:
(§3)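 COS 7 cells serum-starved 24 h in serum-free DMEM, then exposed 35 min at 37 °C to inhibitor over 4−400 or 3−300 μM; DMSO control. Lysates were immunoblotted for pSer473, pThr308, phospho-Akt-substrate motif, and actin. Densitometry normalized to actin and to DMSO (set to 1), fit to eq 2; four separate experiments, mean ± SEM.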
On the technique in general: Immunoblotting shows a protein as a band on a membrane.

Assay [10] deals with COS-7. Nature of the assay: Inhibition of PHLPP expressed in 24 hrs serum starved Cos7 cells assessed as half maximal increase of phosphorylation on Thr308 after 30 mins by immunoblotting. Format: cell-based. The following applies: in the assay text read “after 35 mins” for “after 30 mins”. In a few lines:
as §3

The nature of assay [11]: Inhibition of protein phosphatase 1 at 100 uM. The gist of the method: as §2
The test system of assay [12] is HT-29 (Homo sapiens). Nature of the assay: Inhibition of PHLPP in human HT29 cells assessed as increase of phosphorylation of Akt on Ser 473 at 100 to 250 uM after 24 hrs by immunoblotting relative to control.
The nature of assay [13]: Inhibition of PHLPP in human […] cells assessed as increase of phosphorylation of GSK3 alpha/beta on Ser21/9 at 100 to 250 uM after 24 hrs by immunoblotting. Format: cell-based. In a few lines:
as §1

Consider `Nc1c(S(=O)(=O)O)cc(Nc2cccc(S(N)(=O)=O)c2)c2c1C(=O)c1ccccc1C2=O`, for which the basal apoptotic cells in assay [1] amounted to 12%. For the same compound, the inhibition entry in assay [2], in assay [12] and in [13] was “Active” throughout. The IC50 (in general, the concentration that inhibits the measured activity by half) in assay [3] came out at 30 µM. Also, the inhibition result in assay [4], in assay [7] and in assay [8] was “inactive” in each case. Besides, the inhibition – broadly, how much of the control response was suppressed – was 80% in assay [5], 50% in assay [6] and 50% in assay [11]. For the same compound, the figures for the Activity in assay [9] and in assay [10] were 36.4 µM and 132 µM, respectively.
